We go through two sequences from PMC7683378 (Journal of autoimmunity, 2020).

In assay [1] the test system is lymphocytes from immunized SJL-DQ8 mice. The experiment in a line: ELISPOT of IL-2 and IFN-γ secretion by lymphocytes of immunized SJL-DQ8 mice. Type of assay: cell-based, mouse. Particulars: 5X10^5 lymphocytes, peptides 20 μg/ml, 48 hours. An outline of the steps: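 SJL-DQ8 mice (6; 3 female, 3 male) immunised s.c. with 150 μg InsB:9-23 in CFA and boosted in IFA. 5×10^5 spleen/draining-node lymphocytes plated on nitrocellulose wells coated with 4 μg/ml IL-2 or 10 μg/ml anti-IFN-γ capture antibody, 48 h at 37 °C with peptides at 20 μg/ml. Biotinylated detection antibody 2 h, streptavidin-AP 1 h, BCIP/NBT development. Positive response: >20 net SFC/10^6 and P<0.05 (t-test, triplicates).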

Assay [2] relates to recombinant HLA-DQ8 protein. Kind of assay: DELFIA immunoassay: inhibition of binding of other HLA-DQ8-binders. Details: species or system human. Particulars: biotinylated GAD65 or gliadin peptide with RI-D-peptide.
Assay [3] relates to PBMCs from HLA-DQ8 positive T1D patients. Kind of assay: Cytokine production. It counts as cell-based, human. Particulars: all peptides 20 μg/ml, 48 hours, Luminex; 31 new onset DQ8 positive T1D patients. The essentials: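 Fresh PBMCs from heparinised blood (Ficoll) of patients genotyped for at least one DQB*03:02 allele, seeded in RPMI/10% FBS. Stimulated 48 h with InsB:9-23 or scrambled InsB:9-23, with or without RI-D-peptides or scrambled versions, all peptides at 20 μg/ml. Supernatant cytokines by Luminex, as for mouse lymphocytes. Long-standing (>10 years) DQ8 T1D patients served as controls.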

Assay [4] has the same test system. The experiment in a line: Lymphocyte proliferation. Type of assay: cell-based, human. Conditions: all peptides 20 μg/ml; gated on live T-cells. An outline of the steps: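 Fresh Ficoll-isolated PBMCs from patients with at least one DQB*03:02 allele, in RPMI/10% FBS. Stimulated 48 h with InsB:9-23 or scrambled InsB:9-23, with or without RI-D-peptides or scrambled versions, all at 20 μg/ml. Proliferation by CFSE as for mouse lymphocytes, gated on live T-cells. Inhibition = 100 − 100 × (proliferation with/without RI-D-peptide).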

For assay [5], the system named is 5KC cells (TCR specific for the InsB:9-23–DQ8 complex). Kind of assay: Cellular antigen presentation assay. Type of assay: cell-based, mouse. Conditions: BSM cells + 5KC cells incubated with the peptide; IL-2 by Luminex. The essentials: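 HLA-DQ8-homozygous BSM B-cells (RPMI, 10% FBS, 37 °C, 5% CO2): 10^6 cells loaded overnight with 200 μg/ml InsB:9-23 (scrambled InsB:9-23 or gliadin as negative peptides), washed twice with PBS, then given RI-D-peptide or scrambled control for 2 h at 37 °C. 5KC mouse T-hybridoma cells with human TCR added 1:1, overnight. Supernatant IL-2 by Luminex; anti-CD3/CD28 beads as positive control; 4–5 independent experiments.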

Assay [6] deals with lymphocytes from immunized SJL-DQ8 mice. The experiment in a line: Ex vivo cytokine production. It counts as cell-based, mouse. Conditions: all peptides 20 μg/ml, 48 hours, Luminex; 20 SJL-DQ8 mice. An outline of the steps: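 Lymphocytes from spleens and draining nodes of SJL-DQ8 mice (6–8 weeks) immunised s.c. with 150 μg InsB:9-23 in CFA and boosted in IFA. Plated at 2×10^5 cells/well in RPMI/10% FBS with medium, InsB:9-23 with or without RI-D-peptides or scrambled versions, or scrambled InsB:9-23, all at 20 μg/ml. Supernatants taken at 48 h, kept at −80 °C, cytokines by mouse Milliplex Luminex panel.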

The subject of assay [7] is recombinant HLA-DQ8 protein. It counts as binding, human. Particulars: serially diluted to 0.5 μM, 48 hours at 37 °C. The essentials:
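DELFIA: recombinant HLA-DQ8 (0.012 mg/ml) with 10 μM biotinylated InsB:9-23, plus RI-D-peptide serially diluted to 0.5 μM final, 48 h at 37 °C in 0.1% BSA/PBS with 0.05% Triton. Then bound on nickel-coated plates 2 h at RT, washed, Eu-streptavidin 30 min at RT, washed, enhancement solution ~1 h. Time-resolved fluorescence gave percent inhibition.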

Assay [8] deals with lymphocytes from immunized SJL-DQ8 mice. The experiment in a line: Ex vivo lymphocyte proliferation. Conditions: all peptides 20 μg/ml, 5 days, flow cytometry. Type of assay: cell-based, mouse. An outline of the steps:
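Spleen/draining-node cells from InsB:9-23-immunised SJL-DQ8 mice, 10^6 cells at 2×10^6/ml in 0.1% BSA/PBS, labelled with 1.5 μM CFSE for 10 min at 37 °C. Quenched with ice-cold RPMI/10% FBS, 5 min on ice, washed three times. Plated at 2×10^5 cells/well with peptides at 20 μg/ml for 5 days. Flow cytometry gated on live singlets; at least triplicates; inhibition = 100 − 100 × (proliferation with/without RI-D-peptide).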

For GGREGCVLYLAEVGG [RI-CT], in assay [1], the “IFN-γ ELISPOT response to InsB:9-23” value was “significantly decreased” and the “IL-2 ELISPOT response to InsB:9-23” value is recorded as “significantly decreased”. The “Competition with other HLA-DQ8-binders (GAD65, gliadin)” value in assay [2] is “competed only with InsB:9-23 and not with other HLA-DQ8-binders”. For the same sequence, in assay [3], the “IFN-γ production in PBMCs stimulated with InsB:9-23” value was “significantly suppressed” and the “IL-2 production in PBMCs stimulated with InsB:9-23” value is listed as “significantly suppressed”. In addition, the “Lymphocytes proliferation in PBMCs stimulated with InsB:9-23 (CFSE assay)” value in assay [4] is “significantly suppressed”. Also, the “Activation of 5KC T-cells (IL-2 secretion) by the peptide itself” value in assay [5] is listed as “did not activate TCR”. In assay [6], the “IFN-γ production by lymphocytes stimulated with InsB:9-23” value was “significantly blocked” and the “IL-2 production by lymphocytes stimulated with InsB:9-23” value is given as “significantly blocked”. Also, in assay [7], the “Dose dependence of inhibition of InsB:9-23 binding to HLA-DQ8” value is recorded as “dose-dependent”. Further, the “Lymphocyte proliferation induced by InsB:9-23 (CFSE assay)” value in assay [8] is given as “significantly suppressed”.
Take FFGGREGCVLYLAEVLHSG [RI-EXT]: in assay [1], the “IFN-γ ELISPOT response to InsB:9-23” value is given as “significantly decreased” and the “IL-2 ELISPOT response to InsB:9-23” value was “significantly decreased”. Further, the “Competition with other HLA-DQ8-binders (GAD65, gliadin)” value in assay [2] was “competed only with InsB:9-23 and not with other HLA-DQ8-binders”. In assay [3], the “IFN-γ production in PBMCs stimulated with InsB:9-23” value is “significantly suppressed” and the “IL-2 production in PBMCs stimulated with InsB:9-23” value was “significantly suppressed”. For the same sequence, in assay [4], the “Lymphocytes proliferation in PBMCs stimulated with InsB:9-23 (CFSE assay)” value is on record as “significantly suppressed”. Moreover, in assay [5], the “Activation of 5KC T-cells (IL-2 secretion) by the peptide itself” value was “did not activate TCR”. For the same sequence, in assay [6], the “IFN-γ production by lymphocytes stimulated with InsB:9-23” value is “significantly blocked” and the “IL-2 production by lymphocytes stimulated with InsB:9-23” value is “significantly blocked”. The “Dose dependence of inhibition of InsB:9-23 binding to HLA-DQ8” value in assay [7] is recorded as “dose-dependent”. In addition, the “Lymphocyte proliferation induced by InsB:9-23 (CFSE assay)” value in assay [8] was “significantly suppressed”.
